In ChEMBL document CHEMBL4118197, “The discovery and preclinical evaluation of BMS-707035, a potent HIV-1 integrase strand transfer inhibitor” (Bioorg Med Chem Lett, 2018):

Legend:
[1] = target: Human immunodeficiency virus type 1 integrase (Human immunodeficiency virus 1, UniProt Q7ZJM1); test: Inhibition of HIV1 integrase strand transfer activity
[2] = Clearance in Sprague-Dawley rat at 1 mg/kg, iv after 4 hrs; format: ADME, organism-based; conditions: in vivo
Method in brief: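 Male Sprague-Dawley rats given 1 mpk IV in PEG400/ethanol (90:10); blood sampled at 5 and 30 min and 1, 2 and 4 h post-dose; clearance from plasma profile.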

[3] = Aqueous solubility of the compound; format: physicochemical
Method in brief: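 Aqueous solubility measured at pH 2.3, 6.1, 7.3 and 8.5, in µg/mL.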

Chain of Human immunodeficiency virus type 1 integrase (Q7ZJM1 whole entry): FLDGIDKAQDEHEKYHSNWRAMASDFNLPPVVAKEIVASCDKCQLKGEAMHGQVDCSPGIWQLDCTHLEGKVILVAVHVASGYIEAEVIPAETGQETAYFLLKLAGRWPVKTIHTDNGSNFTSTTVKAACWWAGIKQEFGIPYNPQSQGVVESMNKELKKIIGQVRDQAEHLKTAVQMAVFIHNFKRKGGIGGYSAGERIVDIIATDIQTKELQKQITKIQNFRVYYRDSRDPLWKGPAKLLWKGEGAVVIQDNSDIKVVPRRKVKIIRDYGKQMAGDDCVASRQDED

| IC50 [1] [nM] | clearance [2] [mL/min/kg] | solubility [3] [µg/mL] | Structure (SMILES) |
| --- | --- | --- | --- |
| 3 | 18 | ≤ 5 | O=C(NCc1ccc(F)cc1)c1nc2n(c(=O)c1O)CCCC21CCCC1 |
| 10 |  |  | CC1(C)OCCn2c1nc(C(=O)NCc1ccc(F)cc1Cl)c(O)c2=O |
